ChEMBL document CHEMBL1122698, “Selective delivery of cytotoxic compounds to cells by the LDL pathway” (1984)

Experiments:
Assay type in all cases: functional
[1] = species: Homo sapiens; test: The compound was tested for the toxicity of normal +r-LDL, measured by its ability to inhibit the growth of normal human fibroblasts or chinese hamster ovary (CHO) cells, at concentration 0.5 ug/mL
Outline: (§1)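 Compound reconstituted into LDL (r-LDL) and added to cells; concentration given as LDL protein, roughly equal to compound concentration. Cells plated 20 000/well, left 4 h, then r-LDL added. On day 3, wells washed with PBS to remove dead cells; adherent cells fixed in 15% formalin 15 min, crystal violet stained, scored visually on a 0–6 growth scale (untreated control = 6).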

[2] = The compound was tested for the toxicity of mutant+r-LDL, measured by its ability to inhibit the growth of normal human fibroblasts or chinese hamster ovary (CHO) cells, at concentration 0.5 ug/mL; outline: as §1
[3] = species: Homo sapiens; test: (§2) The compound was tested for the toxicity of normal +r-LDL, measured by its ability to inhibit the growth of normal human fibroblasts or chinese hamster ovary (CHO) cells, at concentration 10 ug/mL; outline: as §1
[4] = The compound was tested for the toxicity of mutant+r-LDL, measured by its ability to inhibit the growth of normal human fibroblasts or chinese hamster ovary (CHO) cells, at concentration 10 ug/mL; outline: as §1
[5] = species: Homo sapiens; test: as §2; remark: listed apart in the source
Outline: (§3)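 Normal human fibroblasts were seeded at 20 000/well and held 4 h before addition of compound-reconstituted LDL (r-LDL) or methylated r-LDL. Comparison cells with few LDL receptors were receptor-negative homozygous FH fibroblasts or V-79 CHO cells. Doses are given as LDL protein concentration. On day 3 the cells were PBS-washed, fixed with 15% formalin for 15 min and stained with crystal violet. Growth was scored visually from 0 to 6, with untreated controls at 6.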

[6] = species: Homo sapiens; test: The compound was tested for the toxicity of +r-LDL,measured by its ability to inhibit the growth of normal human fibroblasts or chinese hamster ovary (CHO) cells, at concentration 80 ug/mL
Outline: (§4)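 SV-40-transformed human fibroblasts (SV-589) were seeded at 20 000/well and left 4 h. They were then exposed to compound-reconstituted LDL or reconstituted methylated LDL (Me-r-LDL, not recognised by LDL receptors). Doses are given as LDL protein concentration. On day 3 the wells were PBS-washed to remove dead cells, and adherent cells were fixed with 15% formalin for 15 min and stained with crystal violet. Growth was scored visually, with untreated controls scored 4.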

[7] = species: Homo sapiens; test: The compound was tested for the toxicity of +Me-r-LDL,measured by its ability to inhibit the growth of normal human fibroblasts or chinese hamster ovary (CHO) cells, at concentration 80 ug/mL; outline: as §4
[8] = species: Homo sapiens; test: The compound was tested for the toxicity of normal +r-LDL, measured by its ability to inhibit the growth of normal human fibroblasts or chinese hamster ovary (CHO) cells, at concentration 80 ug/mL; outline: as §3
[9] = The compound was tested for the toxicity of mutant+r-LDL, measured by its ability to inhibit the growth of normal human fibroblasts or chinese hamster ovary (CHO) cells, at concentration 2 ug/mL; outline: as §3
[10] = species: Homo sapiens; test: The compound was tested for the toxicity of normal+r-LDL, measured by its ability to inhibit the growth of normal human fibroblasts or chinese hamster ovary (CHO) cells, at concentration 10 ug/mL; outline: as §3
[11] = species: Homo sapiens; test: The compound was tested for the toxicity of normal+r-LDL, measured by its ability to inhibit the growth of normal human fibroblasts or chinese hamster ovary (CHO) cells, at concentration 2 ug/mL; outline: as §3
[12] = The compound was tested for the toxicity of mutant+r-LDL, measured by its ability to inhibit the growth of normal human fibroblasts or chinese hamster ovary (CHO) cells, at concentration 20 ug/mL; outline: as §3
[13] = species: Homo sapiens; test: The compound was tested for the toxicity of normal +r-LDL, measured by its ability to inhibit the growth of normal human fibroblasts or chinese hamster ovary (CHO) cells, at concentration 20 ug/mL; outline: as §3

SMILES: CCCCCCCC/C=C\CCCCCCCCN1CC(C)OC(C)C1 (stereo not drawn)
- Growth of cells [1]: 0
- Growth of cells [2]: 0

SMILES: CCCCCCCC/C=C\CCCCCCCCC(=O)O[C@H]1CC[C@@]2(C)C(=CC[C@H]3[C@@H]4CC[C@H](C(C)COC(=O)NCCCCCCCCCCCC)C4CC[C@@H]32)C1 (stereo partly drawn)
- Growth of cells [3]: 6
- Growth of cells [4]: 6

SMILES: CCCCCCCC/C=C\CCCCCCCCOC(=O)N(CCCCCCCCCCCC)CC(F)F
- Growth of cells [3]: 6
- Growth of cells [4]: 6

SMILES: CCCCCCCC/C=C\CCCCCCCCC(=O)O[C@H]1CC[C@@]2(C)C(=CC[C@H]3[C@@H]4CC[C@H](C(C)C(=O)N5CCOC(CCCCCCCCCCCC)C5)C4CC[C@@H]32)C1 (stereo partly drawn)
- Growth of cells [1]: 6
- Growth of cells [2]: 6

SMILES: CCCCCCCC/C=C\CCCCCCCCC(=O)O[C@H]1CC[C@@]2(C)C(=CC[C@H]3[C@@H]4CC[C@H](C(C)COC(=O)N(CCCl)CCCl)C4CC[C@@H]32)C1 (stereo partly drawn)
- Growth of cells [5]: 0
- Growth of cells [4]: 6

SMILES: CCCCCCCC/C=C\CCCCCCCCC(=O)O[C@H]1CC[C@@]2(C)C(=CC[C@H]3[C@@H]4CC[C@H](C(C)CCCOC(=O)CCCc5ccc(N(CCCl)CCCl)cc5)C4CC[C@@H]32)C1 (stereo partly drawn)
- Growth of cells [6]: 4
- Growth of cells [7]: 4

SMILES: CCCCCCCC/C=C\CCCCCCCCC(=O)O[C@H]1CC[C@@]2(C)C(=CC[C@H]3[C@@H]4CC[C@H](C(C)COC(=O)CCCc5ccc(N(CCCl)CCCl)cc5)C4CC[C@@H]32)C1 (stereo partly drawn)
- Growth of cells [6]: 4
- Growth of cells [8]: 6
- Growth of cells [7]: 4

SMILES: CCCCCCCC/C=C\CCCCCCCCOC(=O)N1CCOC(CCCCCCCCCCCC)C1 (stereo not drawn)
- Growth of cells [3]: 6
- Growth of cells [4]: 6

SMILES: CCCCCCCC/C=C\CCCCCCCCOC(=O)N(CCCCCCCCCCCC)CC(F)(F)F
- Growth of cells [5]: 6
- Growth of cells [4]: 6

SMILES: CCCCCCCC/C=C\CCCCCCCCOC(=O)N(CCCl)CCCl
- Growth of cells [9]: 5
- Growth of cells [10]: 0
- Growth of cells [11]: 2
- Growth of cells [4]: 0

SMILES: CCCCCCCC/C=C\CCCCCCCCN1CCOCC1
- Growth of cells [1]: 0
- Growth of cells [2]: 1

SMILES: CC1=C(/C=C/C(C)=C/C=C/C(C)=C\CN2CCOCC2)C(C)(C)CCC1
- Growth of cells [1]: 0
- Growth of cells [2]: 0

SMILES: CCCCCCCC/C=C\CCCCCCCCNC(=O)C(C)[C@H]1CC[C@@H]2C1CC[C@H]1[C@H]2CC=C2C[C@@H](OC(=O)CCCCCCCC/C=C\CCCCCCCC)CC[C@@]21C (stereo partly drawn)
- Growth of cells [12]: 6
- Growth of cells [13]: 6

SMILES: CC(C)CCCC(C)C1CCC2C3CC=C4CC(OC(=O)Cc5ccc(N(CCCl)CCCl)cc5)CCC4(C)C3CCC12C (stereo not drawn)
- Growth of cells [12]: 6
- Growth of cells [13]: 6

SMILES: CCCCCCCC/C=C\CCCCCCCCC(=O)O[C@H]1CC[C@@]2(C)C(=CC[C@H]3[C@@H]4CC[C@H](C(C)COC(=O)N5CCOC(CCCCCCCCCCCC)C5)C4CC[C@@H]32)C1 (stereo partly drawn)
- Growth of cells [3]: 6
- Growth of cells [4]: 6
